Source: paper PMC7088158 (International Journal of Peptide Research and Therapeutics, 2006)

Legend:
[1] = Aqueous solubility of the substrates; type: physicochemical; settings: standard form (CFO-1 N-terminus, Lys(BHQ-2)-amide C-terminus)
α-chymotrypsin = α-chymotrypsin (Bos taurus, UniProt P00766, DEL14-15/DEL147-148); settings: pH 7.5
[2] = target: T1, Human erythrocyte calpain I (Homo sapiens, UniProt P07384); type: biochemical; settings: pH 7.5
T1 sequence (P07384 1-714): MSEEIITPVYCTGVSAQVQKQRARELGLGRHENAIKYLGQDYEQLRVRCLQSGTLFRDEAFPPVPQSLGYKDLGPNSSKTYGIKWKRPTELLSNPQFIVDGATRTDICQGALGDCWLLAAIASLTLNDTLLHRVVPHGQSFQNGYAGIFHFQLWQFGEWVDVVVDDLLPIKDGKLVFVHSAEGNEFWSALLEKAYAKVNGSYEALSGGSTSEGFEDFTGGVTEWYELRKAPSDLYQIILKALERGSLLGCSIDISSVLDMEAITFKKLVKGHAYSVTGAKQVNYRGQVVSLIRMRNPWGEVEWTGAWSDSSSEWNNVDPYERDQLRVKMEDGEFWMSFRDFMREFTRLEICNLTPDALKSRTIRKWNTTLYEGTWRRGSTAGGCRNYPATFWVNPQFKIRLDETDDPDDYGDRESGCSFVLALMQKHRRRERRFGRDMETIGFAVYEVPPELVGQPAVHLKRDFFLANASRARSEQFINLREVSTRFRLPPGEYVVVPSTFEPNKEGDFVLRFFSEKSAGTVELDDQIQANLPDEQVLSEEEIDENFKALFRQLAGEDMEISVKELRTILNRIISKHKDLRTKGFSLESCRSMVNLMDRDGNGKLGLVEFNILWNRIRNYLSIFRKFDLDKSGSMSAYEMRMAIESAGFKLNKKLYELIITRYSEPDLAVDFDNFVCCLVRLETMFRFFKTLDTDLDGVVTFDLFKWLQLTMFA
T1 sequence (P04632 1-268 partner): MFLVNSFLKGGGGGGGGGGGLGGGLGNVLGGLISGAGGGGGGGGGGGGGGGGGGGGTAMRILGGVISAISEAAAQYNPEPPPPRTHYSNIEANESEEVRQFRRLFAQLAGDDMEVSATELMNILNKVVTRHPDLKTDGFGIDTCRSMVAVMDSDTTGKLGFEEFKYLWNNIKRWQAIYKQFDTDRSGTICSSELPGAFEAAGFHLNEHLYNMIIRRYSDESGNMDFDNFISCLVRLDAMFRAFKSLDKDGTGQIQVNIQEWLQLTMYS

primary cortical neurons = experiment: Live cell imaging of probe entry and fluorescence in primary cortical neurons; type: cell-based, rat; settings: washed
Method in brief: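 Cortical neurons from E18 rat cortices, papain-dissociated (2 mg/mL, 30 min, 37 °C), plated at 1 × 10^5 cells/well on poly-D-lysine-coated chambered cover glasses in Neurobasal/B27 medium and used at 5 DIV. Confocal live imaging used a 20× air objective at 37 °C, with 543 nm excitation and emission collected at 560–615 nm. Frames were taken every 1–2 min.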

trypsin = settings: pH 7.5
[3] = system: primary hippocampal neurons; experiment: Live cell imaging of probe entry and fluorescence in primary hippocampal neurons; type: cell-based, rat; settings: cA 1 μM preloaded 30 min in Ca2+-free buffer, ionomycin 5 μM then CaCl2 0.2 mM
Method in brief: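 Hippocampal neurons from E18 rat hippocampi, papain-dissociated (2 mg/mL, 30 min, 37 °C), plated at 1 × 10^5 cells/well on poly-D-lysine cover glasses and used at 9–12 DIV. Medium was Neurobasal/B27 with 1% FBS and glutamate, half-replaced on days 4 and 7. Confocal imaging at 37 °C, 20× air objective, 543 nm excitation, 560–615 nm emission, frames every 1–2 min.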

Row | Substance | Stability to chymotrypsin, in words (α-chymotrypsin) | Effectiveness as calpain substrate, in words [2] | also measured
1 | EVYGM*M* [cG] | – | – | Solubility, in words [1]: very poorly soluble
2 | PLLAERP [cXb] | considerably improved chymotryptic stability | at least as an effective calpain substrate as its parent | –
3 | PLGAERP [cXa] | affected remarkably little | rather similar as a calpain substrate to its parent | –
4 | VVQAGI [cM] | – | – | Solubility, in words [1]: very poorly soluble
5 | PLLAERP [cXe] | very much more stable to chymotrypsin | improved calpain substrate | Intracellular fluorescence following ionomycin (primary cortical neurons; cXe 2 μM 40 min, ionomycin 5 μM): increased intracellular fluorescence; Entry into cells without transporter sequence (primary cortical neurons; cXe 2 μM preloaded 40 min, confocal imaging 37 °C): proved to enter cells without a transporter sequence
6 | PLVAERP [cXc] | – | dramatically reduced the effectiveness of calpain processing | –
7 | VVTAEA [cJ] | – | – | Solubility, in words [1]: very poorly soluble
8 | PLLAERP [cXf] | little improvement | – | –
9 | PLFAER [cW] | – | far superior calpain substrate compared to cA | Stability to trypsin, in words (trypsin): poor stability
10 | PLLAERP [cXg] | significantly improved | – | –
11 | GSGTSS [cA] | – | proceeded only partially | Intracellular fluorescence on activation of calpain pathways by ionomycin [3]: fluorescence was observed
